Screening data (PubChem)
A selection: hits, their analogues and other compounds. The true share with any hit is near 2.5%.
GRK2 inh – inhibitors of human GRK2 displacing RNA aptamer. AID 488847. 330,000 compounds, 0.59% hits. bead flow cytometry, FAM-aptamer displacement from GRK2. inhibition of aptamer binding, % at 10 µM. P25098;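 active = inhibition of aptamer binding above 40%, roughly 3 SD of noise, on plates passing a quality check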;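 note: median bead fluorescence of bound FAM aptamer so fluorescent compounds give negative values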
Beta2AR agonist – human beta-2 adrenergic receptor agonism by FAP. Am2.2-beta2AR cells, FAP receptor internalization, flow cytometry. P07550. 340,000 compounds, 0.43% hits. response, % (concentration not given with the values);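 active = response above a set limit, near 3 SD of response in nonfluorescent compounds, cut at about 42% in these data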
NadD inh – blocks S. aureus nicotinate mononucleotide adenylyltransferase; inhibition, % at 20 µM; purified NadD enzyme, colorimetric absorbance read-out; AID 602399; 360,000 compounds, 0.78% hits; in the data active = inhibition above about 26%
ABHD5-PLIN5 inh – ABHD5-PLIN5 protein interaction inhibition. Split G. princeps luciferase complementation, luminescence, 4 h. inhibition, % at 4 µM. 360,000 compounds, 0.78% hits;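 active = inhibition above the mean inhibition across every tested compound plus 3 SD, cut at about 22% in these data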;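 note: 0% = DMSO only wells and the 100% control is not disclosed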
Target sequence (Q00G26 whole entry, looked up): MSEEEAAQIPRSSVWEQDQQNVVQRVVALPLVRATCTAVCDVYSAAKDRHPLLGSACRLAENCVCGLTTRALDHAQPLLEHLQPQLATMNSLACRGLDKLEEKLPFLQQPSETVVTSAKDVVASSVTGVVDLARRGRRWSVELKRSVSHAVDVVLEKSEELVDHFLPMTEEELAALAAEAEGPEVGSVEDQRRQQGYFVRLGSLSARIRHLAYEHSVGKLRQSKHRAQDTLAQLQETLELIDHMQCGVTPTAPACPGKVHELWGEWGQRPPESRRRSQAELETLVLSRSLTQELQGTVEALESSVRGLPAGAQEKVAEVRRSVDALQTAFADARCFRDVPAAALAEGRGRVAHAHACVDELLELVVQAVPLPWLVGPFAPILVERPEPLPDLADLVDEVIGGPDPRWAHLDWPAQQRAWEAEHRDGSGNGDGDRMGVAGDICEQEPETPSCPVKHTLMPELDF
Target sequence (Q8WTS1 whole entry, looked up): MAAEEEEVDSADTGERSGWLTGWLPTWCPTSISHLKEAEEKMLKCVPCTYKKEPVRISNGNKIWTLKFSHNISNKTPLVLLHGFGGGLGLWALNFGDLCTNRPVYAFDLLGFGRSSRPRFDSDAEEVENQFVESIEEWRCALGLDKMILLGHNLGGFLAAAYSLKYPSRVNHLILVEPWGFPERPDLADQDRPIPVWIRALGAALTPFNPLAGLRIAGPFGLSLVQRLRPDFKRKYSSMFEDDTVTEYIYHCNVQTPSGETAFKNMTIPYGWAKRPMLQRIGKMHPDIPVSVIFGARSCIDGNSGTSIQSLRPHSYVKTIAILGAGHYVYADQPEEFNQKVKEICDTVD
SENP1 inh – SENP1 (human) catalytic domain inhibition; Q9P0U3; recombinant SENP1 catalytic domain, CyPet-SUMO1-YPet FRET cleavage; inhibition, % at 10 µM; 360,000 compounds, 0.21% hits; AID 624204;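 active = inhibition at least 30% at 10 µM, raw YFP signal under a set limit, fluorescence ratio 0.5 to 1.5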;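 note: 0% = enzyme with DMSO and 100% = no enzyme wells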
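System: Recombinant human SENP1 catalytic domain, His6-tagged | Incubation: Enzyme reaction for 50 min at room temperature, dark | Medium: Tris pH 8 with BME, BSA, NP40 and catalase | Also added: 25 nM SUMO1 FRET substrate | Compound: 10 µM single point, 0.5% DMSO | Measured by: FRET fluorescence in CFP and YFP emission channels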
B2AR ag CP1 – activates human beta-2 adrenergic receptor; shares compounds with Beta2AR agonist; Am2.2-beta2AR cells, FAP surface receptor, flow cytometry; active compounds read low; percent response (surface receptor), % at 10 µM; 1,100 compounds, 25% hits;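 active = surface receptor percent response at or below 58%, roughly 3 SD from nonfluorescent compounds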
FAP fluor counter – counter-screen for beta-2AR agonists: fluorescence in Am2.2 cells; 1,100 tested, under 10 active; calls only at 10 µM; AID 588765; FAP fluorogen flow cytometry, fluorescence counterscreen; active compounds read low; shares compounds with Beta2AR agonist;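 active = percent response below a set limit in fluorescence channel 1 and below 50% in channel 8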
Starred values were filed as active, the others as inactive; i = inactive; . = no result shown.

SMILES	GRK2 inh	Beta2AR agonist	NadD inh	ABHD5-PLIN5 inh	SENP1 inh	B2AR ag CP1	FAP fluor counter
CC(C)C(C)NC(=O)COn1nnc2ccc(S(=O)(=O)N3CCOCC3)cc21 (stereo not drawn)	0.0	20.5	4.1	9.1	1.1	.	.
O=C(Nc1ccc(-c2cccc(F)c2)cc1)C1CCCN(Cc2ccccn2)C1 (stereo not drawn)	0.0	0.2	-10.9	-2.8	-0.9	110.4	i
COc1cc(-c2oc3cc(O)cc(O)c3c(=O)c2O[C@@H]2O[C@H](COC3O[C@@H](C)[C@H](O)[C@@H](O)[C@H]3O)[C@@H](O)[C@H](O)[C@H]2O)ccc1O (stereo partly drawn)	3.0	23.7	-1.1	0.2	7.9	.	.
Cc1nc2ccccc2cc1C(=O)N(C)Cc1ccccc1	2.0	0.1	2.6	-2.3	-0.9	.	.
Cc1cc(S(=O)(=O)N2CCOCC2)ccc1OCC(=O)Nc1ccc(F)cc1	0.0	2.8	-5.0	5.2	-2.9	111.8	i
O=C(CSc1nnc(-c2cccnc2)n1Cc1ccco1)c1ccc(Br)cc1	0.0	-8.2	3.8	1.6	1.5	.	.
Cc1cc(N2CCN(C(=O)c3ccco3)CC2)n2nc(-c3cccc(Cl)c3)cc2n1	4.0	42.3*	-1.4	8.7	0.6	108.6	i
CN(CCO)c1nc(N)c2c(N)nc3c(c2c1C#N)CC(=O)N3C1CCCC1	0.0	.	.	.	.	.	.
CCn1c(C)nc2cc(C(=O)NNC(=O)Nc3ccc(Cl)c(Cl)c3)ccc21	0.0	.	.	.	.	.	.
Cc1ccc(CNC(=S)NC2CCCCC2)cc1	0.0	-4.8	6.7	-2.4	0.2	.	.
COC(=O)C1=C(C(=O)OC)C(c2ccccc2O)c2sc(=O)[nH]c2S1 (stereo not drawn)	2.0	99.6*	0.4	-1.7	1.1	93.1	i
COc1ccc(Nc2cc(C(=O)NCCCN3CCOCC3)c3ccccc3n2)cc1	0.0	5.9	-0.2	1.6	2.1	.	.
C[C@H](CO)N1C[C@H](C)[C@@H](CN(C)Cc2ccc(C(=O)O)cc2)Oc2c(NC(=O)C3CC3)cccc2C1=O	0.0	-2.2	-1.1	5.2	-1.1	.	.
O=C(c1ccc([N+](=O)[O-])cc1)N1CCN(c2ncc(Br)cn2)CC1	0.0	-3.8	-5.4	-2.4	-0.2	.	.
Cc1ccsc1/C=N/NC(=O)CNC(=O)c1ccco1	0.0	-5.3	0.8	-1.8	0.5	.	.
Cc1cc([N+](=O)[O-])nn1CC(=O)N(C)C1CCCCC1	0.0	-4.6	2.8	-7.3	9.1	.	.
COc1ccc([C@H]2/C=C\CN(C(=O)c3ccc(C)cc3)[C@@H](C)C(=O)N2Cc2ccc(F)cc2)cc1	0.0	14.7	4.1	0.7	-0.5	105.9	i
COc1ccc(C2/C=C\CN(C(=O)c3ccccc3)CC(=O)N2Cc2cccc(F)c2)cc1 (stereo not drawn)	2.0	3.9	-5.0	-5.2	2.2	100.8	i
N#C/C(=C\c1c(Cl)cccc1Cl)c1nc2ccccc2o1	0.0	-3.3	-11.9	-0.2	-4.6	141.8	i
Cc1ccc(CNC(=O)CCCc2c[nH]c3ccccc23)cc1	2.0	51.5*	-7.8	4.1	0.0	103.9	i
O=C(COC(=O)/C=C/c1cccc(C(F)(F)F)c1)NCCN1C(=O)CSC1=O	4.0	-1.8	-5.7	4.5	-0.9	.	.
CCC1CCCCN1CCCNC(=O)c1ccc(CS(=O)(=O)c2ccccc2C)o1 (stereo not drawn)	0.0	-2.7	-3.1	3.4	0.4	.	.
COc1ccc([C@H]2/C=C\CN(Cc3ccc(N(C)C)cc3)[C@@H](C)C(=O)N2Cc2ccc(F)cc2)cc1	1.0	113.2*	0.3	-10.8	3.0	28.9*	i
O=C(CN1C(=O)S/C(=C/C=C/c2ccccc2)C1=O)Nc1ccc(C(=O)O)cc1	3.0	-0.1	18.3	20.1	-1.9	.	.
CC(C)C(NC(=O)c1c(F)cccc1F)C(=O)N1CCN(S(=O)(=O)/C=C/c2ccccc2)CC1 (stereo not drawn)	0.0	3.0	-1.2	-10.4	-1.5	.	.
